Active and inactive are the calls of the source. The calls are words filed in the database; no cut-off is given here.
Columns and labels:
[1] = Volume of distribution at steady state in NMRI mouse at 0.2 mg/kg, iv; type: ADME, organism-based; set-up: dose 0.2 mg/kg, route intravenous; settings: in vivo, read-out: Vdss
How it was run: (§1)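 Female NMRI mice (n = 5) given a single iv bolus (0.2 mg/kg per compound) or oral gavage (0.5 mg/kg per compound) as a cassette, in DMSO/PEG 200/water. Serial retro-orbital blood was drawn under isoflurane from 3 animals per route at 0.1 (iv), 0.25 (po), 0.5, 1, 2, 4 and 6 h. Plasma was quantified by LC–MS/MS.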

[2] = AUC in NMRI mouse at 0.2 mg/kg, iv; type: ADME, organism-based; set-up: dose 0.2 mg/kg, route intravenous; settings: plasma; how it was run: as §1
[3] = Tmax in NMRI mouse at 0.5 mg/kg, po; type: ADME, organism-based; set-up: dose 0.5 mg/kg, route oral; settings: in vivo; how it was run: as §1
[4] = AUC in NMRI mouse at 0.5 mg/kg, po; type: ADME, organism-based; set-up: dose 0.5 mg/kg, route oral; settings: plasma; how it was run: as §1
[5] = Volume of distribution at steady state in Wistar rat at 0.2 mg/kg, iv; type: ADME, organism-based; set-up: dose 0.2 mg/kg, route intravenous; settings: in vivo, read-out: Vdss
How it was run: (§2)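 Male Wistar rats (n = 6) received cassette dosing, either iv bolus at 0.2 mg/kg or oral gavage at 0.5 mg/kg per compound, in DMSO/PEG 200/water. Plasma levels were measured by UPLC–MS/MS.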

[6] = Tmax in Wistar rat at 0.2 mg/kg, iv; type: ADME, organism-based; set-up: dose 0.2 mg/kg, route intravenous; settings: in vivo; how it was run: as §2
[7] = molecular target: T1, Poly [ADP-ribose] polymerase tankyrase-2 (Homo sapiens, UniProt Q9H2K2); assay: Inhibition of GST-tagged TNKS2 (873 to 1166 aa) (unknown origin) after 90 mins by HTRF assay
T1 sequence (Q9H2K2 whole entry): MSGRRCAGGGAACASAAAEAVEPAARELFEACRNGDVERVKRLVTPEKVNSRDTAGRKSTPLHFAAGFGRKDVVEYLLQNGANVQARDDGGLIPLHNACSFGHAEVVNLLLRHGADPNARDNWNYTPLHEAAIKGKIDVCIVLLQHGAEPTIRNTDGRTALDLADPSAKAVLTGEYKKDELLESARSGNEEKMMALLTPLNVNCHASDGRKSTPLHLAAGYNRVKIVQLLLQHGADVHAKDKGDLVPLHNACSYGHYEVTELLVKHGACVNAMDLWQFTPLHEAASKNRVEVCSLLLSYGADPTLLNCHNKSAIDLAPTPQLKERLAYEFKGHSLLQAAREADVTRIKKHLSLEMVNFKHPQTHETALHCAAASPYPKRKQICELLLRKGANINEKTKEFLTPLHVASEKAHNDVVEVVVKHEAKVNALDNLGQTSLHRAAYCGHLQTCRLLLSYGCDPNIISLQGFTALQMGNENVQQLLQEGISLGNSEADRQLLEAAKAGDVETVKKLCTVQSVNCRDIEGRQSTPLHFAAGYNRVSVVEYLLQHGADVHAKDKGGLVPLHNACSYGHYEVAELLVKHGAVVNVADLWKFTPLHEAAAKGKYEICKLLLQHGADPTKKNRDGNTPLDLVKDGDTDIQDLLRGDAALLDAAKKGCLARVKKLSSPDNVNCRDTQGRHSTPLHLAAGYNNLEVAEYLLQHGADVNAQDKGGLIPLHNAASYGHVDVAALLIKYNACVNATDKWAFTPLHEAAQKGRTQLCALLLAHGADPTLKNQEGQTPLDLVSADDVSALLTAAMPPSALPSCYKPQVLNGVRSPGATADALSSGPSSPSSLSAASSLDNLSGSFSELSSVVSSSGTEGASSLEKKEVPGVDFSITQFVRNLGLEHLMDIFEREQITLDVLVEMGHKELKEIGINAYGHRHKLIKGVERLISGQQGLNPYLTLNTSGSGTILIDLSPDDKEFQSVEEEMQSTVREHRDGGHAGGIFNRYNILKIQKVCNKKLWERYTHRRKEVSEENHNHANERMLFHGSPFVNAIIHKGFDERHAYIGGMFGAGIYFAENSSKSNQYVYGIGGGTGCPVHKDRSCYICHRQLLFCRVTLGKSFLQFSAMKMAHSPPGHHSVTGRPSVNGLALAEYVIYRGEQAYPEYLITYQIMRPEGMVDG

[8] = molecular target: Cytochrome P450 2C9 (Homo sapiens, UniProt P11712); assay: Inhibition of CYP2C9 (unknown origin); type: ADME; settings: human
[9] = molecular target: Cytochrome P450 3A4 (Homo sapiens, UniProt P08684); assay: Inhibition of CYP3A4 (unknown origin); type: ADME; settings: human
[10] = system: COLO 205; assay: Effect on TCF4 level in human COLO205-F1756 clone 4 cells harboring APC mutant and TCF/LEF responsive element at 350 nM by immunoblotting; type: functional, cell-based
[11] = Antitumor activity against human COLO205-F1756 clone 4 cells harboring APC mutant xenografted in CrTac:NCr-Foxn1nu mouse assessed as reduction in flux normalized to tumor weight at 70 mg/kg, po bid for 9 days relative to control; type: functional, COLO 205; set-up: scale not given: the % may be the effect or the level left
How it was run: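 Female athymic nude mice were implanted sc in the flank with 3 million COLO205-F1756 clone 4 cells. At about 100 mm3, groups of n = 8 were gavaged at 70 mg/kg bid or with vehicle (10% DMSO, 5% Tween 20 in saline). Luminescent flux was imaged after sc D-luciferin 2 and 6 h post final dose, then tumours were excised and weighed. Mann–Whitney U test.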

[12] = Drug uptake in tumor of human COLO205-F1756 clone 4 cells harboring APC mutant xenografted CrTac:NCr-Foxn1nu mouse at 70 mg/kg, po bid for 9 days measured after 2 to 6 hrs; type: ADME, organism-based, COLO 205; set-up: dose 70 mg/kg, route oral; settings: in vivo
How it was run: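 In COLO205-F1756 clone 4 xenograft-bearing nude mice dosed orally at 70 mg/kg bid, cardiac blood and tumours were taken 2 and 6 h after the final dose. Tumours were homogenized in 3 v/w PBS, methanol-extracted with internal standard, and total levels were measured by UPLC–MS/MS (MRM, positive ion).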

[13] = cells; settings: Homo sapiens, RKO-F1522, 24 h

Chain of Cytochrome P450 3A4 (P08684 whole entry): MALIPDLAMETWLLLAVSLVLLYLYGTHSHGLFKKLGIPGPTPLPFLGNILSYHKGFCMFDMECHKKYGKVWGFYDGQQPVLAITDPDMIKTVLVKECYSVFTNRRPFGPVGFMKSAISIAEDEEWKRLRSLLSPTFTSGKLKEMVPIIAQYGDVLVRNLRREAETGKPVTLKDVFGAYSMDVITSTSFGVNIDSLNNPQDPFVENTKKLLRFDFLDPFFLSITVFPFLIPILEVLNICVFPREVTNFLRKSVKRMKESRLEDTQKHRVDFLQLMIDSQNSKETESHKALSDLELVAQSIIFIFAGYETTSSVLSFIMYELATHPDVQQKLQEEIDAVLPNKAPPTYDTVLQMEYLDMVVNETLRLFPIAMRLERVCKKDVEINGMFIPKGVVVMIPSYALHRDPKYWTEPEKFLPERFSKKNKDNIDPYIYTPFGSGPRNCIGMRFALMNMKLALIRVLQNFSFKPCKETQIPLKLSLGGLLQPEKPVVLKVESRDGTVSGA
Chain of Cytochrome P450 2C9 (P11712 whole entry): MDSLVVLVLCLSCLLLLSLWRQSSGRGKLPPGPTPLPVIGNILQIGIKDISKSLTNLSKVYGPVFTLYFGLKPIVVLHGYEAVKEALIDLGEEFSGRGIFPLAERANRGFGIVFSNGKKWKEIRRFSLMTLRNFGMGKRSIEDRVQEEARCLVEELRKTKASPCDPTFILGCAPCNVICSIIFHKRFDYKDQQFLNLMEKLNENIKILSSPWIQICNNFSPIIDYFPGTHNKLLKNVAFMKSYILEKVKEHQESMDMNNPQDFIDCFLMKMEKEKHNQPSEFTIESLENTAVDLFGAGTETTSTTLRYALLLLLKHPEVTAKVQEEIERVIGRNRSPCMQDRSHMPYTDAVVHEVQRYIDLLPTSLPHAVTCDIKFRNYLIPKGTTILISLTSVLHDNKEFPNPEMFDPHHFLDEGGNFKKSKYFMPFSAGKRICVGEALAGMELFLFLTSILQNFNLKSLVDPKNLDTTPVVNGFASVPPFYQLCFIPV

`Cn1cc(-c2ccc(-c3cncc(Cl)c3N3CCC4(CCNC4=O)CC3)cc2)cn1` showed a Vd [1] of 1.1 L/kg, an AUC [2] of 107 ng·h/mL and a Tmax [3] of 15 min. For the same compound, the AUC [4] was 143 ng·h/mL, the Vd [5] was 1.8 L/kg and the Tmax [6] was 6 min. For the same compound, the IC50 [7] was 15 µM, the “inhibition (INH)” value [8] was “Not Active” and the “inhibition (INH)” value [9] was “Not Active”. The Activity [10] was “inactive”, the Activity [11] was 80% and the Drug uptake [12] was “Active”. For the same compound, the IC50 [13] was > 10 µM.

Source: ChEMBL document CHEMBL3407438, “Discovery of potent, orally bioavailable, small-molecule inhibitors of WNT signaling from a cell-based pathway screen” (J Med Chem, 2015)
